Assays:
Beta-lactamase = Beta-lactamase (Pseudomonas aeruginosa (strain ATCC 15692 / PAO1 / 1C / PRS 101 / LMG12228), UniProt P24735); experiment: Inhibition of Pseudomonas aeruginosa CL5701 AmpC by spectrophotometric assay
Procedure, shortened: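 AmpC from Pseudomonas aeruginosa, in 100 mM KH₂PO₄ buffer pH 7 with 0.005% BSA. Inhibitor serially diluted from DMSO and preincubated with enzyme 40 min at room temperature. Nitrocefin then added for a further 40 min. Quenched with 2.5 N acetic acid, absorbance read at 492 nm. IC₅₀ taken from semi-log plots of inhibition versus inhibitor concentration.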

[1] = molecular target: Beta-lactamase (Pseudomonas aeruginosa (strain ATCC 15692 / PAO1 / 1C / PRS 101 / LMG12228)) (UniProt P24735); experiment: Inhibition of AmpC in Pseudomonas aeruginosa CL5701 assessed as concentration required to reduce the imipenen MIC from 32 ug/ml to 4 ug/ml by in vitro synergy assay
Chain of Beta-lactamase (Pseudomonas aeruginosa (strain ATCC 15692 / PAO1 / 1C / PRS 101 / LMG12228)) (P24735 27-397 limits assumed): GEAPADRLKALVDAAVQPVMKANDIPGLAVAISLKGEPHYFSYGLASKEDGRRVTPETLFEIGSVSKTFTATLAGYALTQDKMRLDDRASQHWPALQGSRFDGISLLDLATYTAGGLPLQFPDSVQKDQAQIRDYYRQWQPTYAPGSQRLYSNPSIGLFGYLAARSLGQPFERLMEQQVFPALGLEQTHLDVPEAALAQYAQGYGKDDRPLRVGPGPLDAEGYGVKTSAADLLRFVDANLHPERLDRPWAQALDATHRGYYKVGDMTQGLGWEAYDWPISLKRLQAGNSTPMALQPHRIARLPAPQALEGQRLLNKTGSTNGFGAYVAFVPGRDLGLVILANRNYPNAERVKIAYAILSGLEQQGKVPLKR

Chain of Beta-lactamase (P24735 whole entry): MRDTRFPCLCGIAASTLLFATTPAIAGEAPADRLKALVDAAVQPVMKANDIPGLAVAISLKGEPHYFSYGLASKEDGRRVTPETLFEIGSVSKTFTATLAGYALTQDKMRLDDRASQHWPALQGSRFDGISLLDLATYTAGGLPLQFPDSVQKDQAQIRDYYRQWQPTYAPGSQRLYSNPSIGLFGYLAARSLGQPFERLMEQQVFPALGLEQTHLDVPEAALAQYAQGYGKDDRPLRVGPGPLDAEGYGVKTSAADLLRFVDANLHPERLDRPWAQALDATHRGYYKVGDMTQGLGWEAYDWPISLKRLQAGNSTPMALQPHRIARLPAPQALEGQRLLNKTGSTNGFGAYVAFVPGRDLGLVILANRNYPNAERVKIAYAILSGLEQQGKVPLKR

Row | SMILES | IC50 (Beta-lactamase) | Activity [1]
1 | CN(C)CCCCCNC(=O)N1CC[C@@H]2[C@H]1C(=O)N2S(=O)(=O)O | 1.9 µM | 100 µM
2 | CC(C)NC(=O)N1CC[C@@H]2[C@H]1C(=O)N2S(=O)(=O)O | 1.8 µM | > 100 µM
3 | O=C1[C@H]2NCC[C@H]2N1S(=O)(=O)O | > 250 µM | > 100 µM
4 | CNCCCNC(=O)N1CC[C@@H]2[C@H]1C(=O)N2S(=O)(=O)O | 5.3 µM | 50 µM
5 | O=C(N[C@H]1CCCN(CCCO)CC1)N1CC[C@@H]2[C@H]1C(=O)N2S(=O)(=O)O | 1.1 µM | 50 µM
6 | NC(=O)N1CC[C@@H]2[C@H]1C(=O)N2S(=O)(=O)O | 16 µM | > 100 µM
7 | CN(C)CCCCNC(=O)N1CC[C@@H]2[C@H]1C(=O)N2S(=O)(=O)O | 1.6 µM | 25 µM

Further compounds by falling IC50 (Beta-lactamase), results first:

Row | IC50 (Beta-lactamase) | Activity [1] | SMILES
8 | 3.5 µM | 25 µM | CNCCCCNC(=O)N1CC[C@@H]2[C@H]1C(=O)N2S(=O)(=O)O
9 | 2.6 µM | 25 µM | CN1CCC[C@H](NC(=O)N2CC[C@@H]3[C@H]2C(=O)N3S(=O)(=O)O)CC1
10 | 2.1 µM | 25 µM | CN(C)CCCNC(=O)N1CC[C@@H]2[C@H]1C(=O)N2S(=O)(=O)O
11 | 1.5 µM | 50 µM | C[N+]1(C)CCC[C@H](NC(=O)N2CC[C@@H]3[C@H]2C(=O)N3S(=O)(=O)[O-])CC1
12 | 0.9 µM | 25 µM | O=C(N[C@H]1CCCN(CCO)CC1)N1CC[C@@H]2[C@H]1C(=O)N2S(=O)(=O)O
13 | 0.9 µM | 100 µM | CN(C)CCN1CCC[C@H](NC(=O)N2CC[C@@H]3[C@H]2C(=O)N3S(=O)(=O)O)CC1
14 | 0.6 µM | 25 µM | NCCN1CCC[C@H](NC(=O)N2CC[C@@H]3[C@H]2C(=O)N3S(=O)(=O)O)CC1

From ChEMBL document CHEMBL1799948, “Side chain SAR of bicyclic β-lactamase inhibitors (BLIs). 2. N-Alkylated and open chain analogs of MK-8712” (Bioorg Med Chem Lett, 2011)
